Activity calls are given as the source filed them. The rule behind the calls is not given here.
Key:
[1] = test system: MDA-MB-231; test: Induction of apoptosis in human MDA-MB-231 cells at 100 uM after 24 hrs using annexin V staining by flow cytometry; format: functional
In short: (§1)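 MDA-MB-231 cells were cultured in RPMI 1640 with 100 ml/l FBS and penicillin/streptomycin, then exposed for 24, 48 or 72 h. Harvested cells were stained with annexin V-FITC plus PI using a commercial kit per the manufacturer. Flow cytometry read emission at 530 and […], 10,000 cells per determination. Quadrants scored normal, early apoptotic, late apoptotic and necrotic cells. Results are representative of three experiments.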

[2] = test system: MDA-MB-231; test: Antiproliferative activity against human MDA-MB-231 cells at 100 uM after 48 hrs
[3] = test system: MDA-MB-231; test: Induction of apoptosis in human MDA-MB-231 cells at 100 uM after 48 hrs using annexin V staining by flow cytometry; format: functional; in short: as §1
[4] = test system: MDA-MB-231; test: Cell cycle arrest in human MDA-MB-231 cells assessed as accumulation at G2/M phase at 100 uM after 48 hrs using propidium staining by flow cytometry; format: functional
In short: (§2)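 MDA-MB-231 cells were grown in RPMI 1640 with 100 ml/l FBS, 100 U/ml penicillin and 100 U/ml streptomycin. They were seeded in 60 mm dishes and held 24 h at 37 °C in humidified 50 ml/l CO₂. Cells were exposed for 24, 48 or 72 h, then resuspended in 50 mM Na citrate with propidium iodide for 30 min. DNA content was read by flow cytometry and phase percentages derived from histograms. Data are representative of three independent experiments.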

[5] = test system: MDA-MB-231; test: Induction of apoptosis in human MDA-MB-231 cells at 100 uM after 72 hrs using annexin V staining by flow cytometry; format: functional; in short: as §1
[6] = test system: MDA-MB-231; test: Cell cycle arrest in human MDA-MB-231 cells assessed as accumulation at G2/M phase at 100 uM after 24 hrs using propidium staining by flow cytometry; format: functional; in short: as §2
[7] = test system: MDA-MB-231; test: Cell cycle arrest in human MDA-MB-231 cells decrease of cells at G1 phase at 100 uM after 24 to 72 hrs using propidium staining by flow cytometry; format: functional, cell-based; in short: as §2
[8] = test system: MDA-MB-231; test: Cell cycle arrest in human MDA-MB-231 cells assessed as accumulation at S phase at 100 uM after 24 to 72 hrs using propidium staining by flow cytometry; format: functional, cell-based; in short: as §2
[9] = test system: MDA-MB-231; test: Induction of apoptosis in human MDA-MB-231 cells at 100 uM using annexin V staining by flow cytometry; format: functional, cell-based; conditions: TDE = time-dependent effect; in short: as §1
[10] = test system: MDA-MB-231; test: Cell cycle arrest in human MDA-MB-231 cells assessed as accumulation at G2/M phase at 100 uM after 72 hrs using propidium staining by flow cytometry; format: functional; in short: as §2

## CC(=O)Nc1c(C#N)sc2nc3ccccc3n12
[1]
  Activity: 23.77%
[2]
  Activity: Active
[3]
  Activity: 54.59%
[4]
  Activity: 46.22%
[5]
  Activity: 80%
[6]
  Activity: 42%
[7]
  Activity: Active
[8]
  Activity: Active
[9]
  Activity: tde
[10]
  Activity: 45.79%

Source: ChEMBL document CHEMBL1165892, “Cell cycle disruption and apoptotic activity of 3-aminothiazolo[3,2-a]benzimidazole-2-carbonitrile and its homologues” (2010)
